Screening data as filed in PubChem.
MBD2 inh: blocks human MBD2 binding to methylated DNA. Q9UBB5. TR-FRET, MBD2 binding to methylated oligonucleotide. inhibition, % at 4.4 µM. 370,000 compounds, 0.31% hits. AID 686964; in the data active means inhibition above about 13%
UHRF1 MBD2 ctr: blocks human UHRF1 binding to methylated DNA; 370,000 compounds, 0.75% hits; inhibition, % at 4.4 µM; UHRF1 binding to methylated oligo, TR-FRET; Q96T88; in the data active means inhibition above about 21%;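 further: UHRF1 SRA domain binding a hemimethylated CpG hairpin DNA probe; 0% = median of test compound wells and 100% = reference inhibitor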
LEDGF integ inh: blocks HIV-1 LEDGF/p75-dependent DNA integration. inhibition, % at 3.7 µM. TR-FRET IN-LEDGF/p75 DNA integration, Eu/Cy5. 370,000 compounds, 0.64% hits;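 active means inhibition above the screen-wide mean plus 3 SD, cut at about 13% in these data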;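 further: signal is the Cy5 over europium emission ratio at 671 and 618 nm; 0% = plate median of compound wells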
PRMT1 FP inh: inhibitors of human PRMT1. Q99873. recombinant PRMT1, activity-based probe fluorescence polarization. inhibition, % at 2.79 µM. 370,000 compounds, 1.3% hits;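 active means inhibition above about 21% made by adding two undisclosed values, limit read from the data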
SIAE inh: blocks human sialic acid acetylesterase; SIAE FP-Rh probe binding, fluorescence polarization; inhibition, % at 9.66 µM; Q9HAT2; 370,000 compounds, 0.69% hits;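 active means inhibition above a cutoff: mean of compounds within the control limits plus 3 SD of those, cut at about 17% in these data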;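 further: 0% = plate median of compound wells and 100% = probe without SIAE protein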
TDP2 inh: TDP2 (human) inhibition, absorbance primary screen. recombinant TDP2, T5PNP hydrolysis, p-nitrophenol absorbance 415 nm. O95551. 370,000 compounds, 0.34% hits. inhibition, % at 12.8 µM. AID 720702;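 active means inhibition above the mean of all tested compounds plus 3 SD, set per campaign, cut at about 25% in these data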;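 further: 0% = DMSO with enzyme and 100% = buffer with substrate but no TDP2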
Target sequence (O95551 whole entry, looked up): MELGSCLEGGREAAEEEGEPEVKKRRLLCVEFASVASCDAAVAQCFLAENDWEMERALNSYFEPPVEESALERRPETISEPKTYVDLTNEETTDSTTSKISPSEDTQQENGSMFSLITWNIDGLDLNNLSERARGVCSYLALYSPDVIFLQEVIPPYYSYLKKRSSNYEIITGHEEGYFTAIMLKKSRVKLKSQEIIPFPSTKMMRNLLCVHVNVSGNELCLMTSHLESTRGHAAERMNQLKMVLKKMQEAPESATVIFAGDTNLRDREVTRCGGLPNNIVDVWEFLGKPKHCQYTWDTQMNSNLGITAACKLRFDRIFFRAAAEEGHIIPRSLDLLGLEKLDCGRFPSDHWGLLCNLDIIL
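System – recombinant human TDP2 · Amount – 120 nM TDP2 per well · Buffer or medium – Mg2+-containing Tris-HCl buffer, pH 7.5 · Reagent – T5PNP substrate, 5 mM · Dosing – 12.8 µM single point, 1% DMSO · Incubation – 2 h at 37 °C · Measured by – epi absorbance · Read-out basis – percent inhibition · Benchmarks – high control without enzyme, low control DMSO plus TDP2 · Repeats – singlicate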
SIAE confirm: human SIAE inhibition, confirmation; shares compounds with SIAE inh; SIAE FP-Rh activity-based probe, fluorescence polarization; inhibition, % at 9.66 µM; 2,300 compounds, 13% hits; AID 1117263;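 active means mean inhibition of the replicates above the hit cutoff set in the primary screen, cut at about 17% in these data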;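 further: 0% = SIAE with DMSO and probe and 100% = probe without SIAE; inhibitors lower polarization as more probe stays unbound to SIAE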
Active calls of the source: *; · = no result given. Rows were chosen to be rich in hits. Some 3.3% of all compounds tested hit in one or more screens of this group.

SMILES	MBD2 inh	UHRF1 MBD2 ctr	LEDGF integ inh	PRMT1 FP inh	SIAE inh	TDP2 inh	SIAE confirm
O=C(O)c1c2c(nc3ccc(Cl)cc13)CCC2	-7	3	4	4	5	-5	·
Cn1cc(C2(C)CCOc3ccccc32)c2ccccc21 (stereo not drawn)	-2	-2	-1	0	2	-6	·
Cc1ccc(OCC(=O)Nc2cccc3nsnc23)c(C)c1	2	-3	2	0	33*	0	1
COc1ccc(CCNc2ncnc3[nH]ncc23)cc1OC	1	2	-1	-3	-3	-4	·
COc1ccc(CC(C(=O)Nc2ccc(OC)cc2)c2nn[nH]n2)cc1 (stereo not drawn)	0	4	0	-3	26*	-16	1
COC(=O)[C@H](C)NC(=O)C(Cc1ccc2c(c1)OCO2)NC(C)=O (stereo partly drawn)	1	-3	6	-2	-111	-6	·
O=C(COC(=O)c1ccc[nH]c1=O)NC1CCCCCCC1	0	2	2	-1	18*	12	0
COc1ccc(-c2ccc(C#N)c(SCC(=O)NCc3ccco3)n2)cc1OC	0	-1	-1	-1	-25	-3	·
CCCC(=O)NC(c1ccc(OC)c(OC)c1)c1cc(Cl)c2cccnc2c1O (stereo not drawn)	-1	0	-5	-2	20*	0	12
O=C(O)c1ccc(CNCc2cccc(OCc3ccc(F)cc3)c2)cc1	0	2	-4	4	3	1	·
COC(=O)[C@]12C[C@H](CC(=O)NCc3ccccc3)C(=O)N(CCc3ccc(OC)c(OC)c3)C1=C[C@H](COCc1ccccc1)O[C@@H]2C	-1	-2	-3	-2	9	7	·
Cc1cc2ccccc2n1CCNC(=O)Cc1cccc2ccccc12	-4	-3	4	1	22*	8	-2
COc1ccc(CNC(=O)C2CSC(=O)C2)cc1 (stereo not drawn)	-2	2	1	6	20*	-1	-1
COc1ccc(S[C@]2(C(=O)N(C)C)CC(=O)N[C@@H]2c2ccc(OC)cc2)cc1	2	-3	-2	12	3	0	·
CC(C)(C)CCNc1nc(-c2ccccn2)nnc1-c1ccccc1	-3	1	-4	-4	3	13	·
N#Cc1ccccc1N1CCN(C(=O)C2CCN(c3ncnc4c3sc3cccc(F)c34)CC2)CC1	0	-3	2	-1	2	-5	·
Cn1c(=O)cc(OCCCC(=O)Nc2cc(-c3ccncc3)ccn2)c2ccccc21	-3	-4	0	-3	0	-3	·
CN(CC(=O)Nc1ccc(F)cc1)C(=O)Cc1ccsc1	2	0	-1	2	3	1	·
CCCC(=O)N1CCC[C@]2(CC[C@H](CCC(=O)OCC)O2)C1	-2	4	0	2	-1	-2	·
COc1cc(/C=N/NC(=O)c2ccc(CSc3nc4ccccc4[nH]3)cc2)ccc1O	0	1	3	2	19*	-10	3
Oc1ccc(C=NNc2nc3ccccc3s2)c(O)c1	-3	-6	-3	-4	-2	-4	·
CC(=O)c1ccc(N2Cc3ccccc3/C2=N\C(=O)Nc2ccccc2)cc1	-1	1	4	1	26*	-7	2
O=C(CSc1n[nH]c(-c2ccncc2)n1)c1ccccc1	4	0	5	2	-1	4	·
O=[N+]([O-])c1cc(C(F)(F)F)ccc1NCCc1c[nH]c2ccc(O)cc12	-3	-4	5	6	17*	2	2
C=CCn1c(C)nnc1SCC(=O)N1c2ccccc2NC(=O)C1(C)C	4	-4	2	-2	18*	7	-8
CCn1c(SCC(N)=O)nc2cc(S(=O)(=O)N3CCOCC3)ccc21	0	-1	0	-6	-7	-4	·
Cc1c(N/N=C(\C#N)C(=O)c2ccc(Cl)cc2)c(=O)n(-c2ccccc2)n1C	-4	-5	-6	-4	18*	-8	4
